From ChEMBL document CHEMBL5150043, “Discovery of Anthranilic Acid Derivatives as Difluoromethylornithine Adjunct Agents That Inhibit Far Upstream Element Binding Protein 1 (FUBP1) Function” (J Med Chem, 2022)
Active and inactive are the calls of the source. The rule behind the calls is not given here.

Assays:
[1] = system: L3.6pl; assay: Decrease in intracellular polyamine level in human L3.6pl cells assessed as putrescine level at 60 uM incubated for 24 hrs by HPLC analysis; format: functional, cell-based
Method in brief: (§1)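 L3.6pl cells incubated 24 h at 37 °C with compound (60 μM) or 0.6% DMSO vehicle; native intracellular polyamines then measured; mean ± SD (n = 3).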

[2] = system: L3.6pl; assay: Decrease in intracellular polyamine level in human L3.6pl cells assessed as spermidine level at 60 uM incubated for 24 hrs by HPLC analysis; format: functional, cell-based; method in brief: as §1
[3] = system: L3.6pl; assay: Decrease in intracellular polyamine level in human L3.6pl cells assessed as spermine level at 60 uM incubated for 24 hrs by HPLC analysis; format: functional, cell-based; method in brief: as §1
[4] = system: CHO-K1; assay: Cytotoxicity against chinese hamster CHO-K1 cells assessed as decrease in cell viability measured after 48 hrs by ATPlite assay; format: toxicity, cell-based, Cricetulus griseus; conditions: cho-k1, 48 h
Method in brief: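 CHO-K1 cells dosed alone in 384-well format in parallel with Assays 1 and 2; MTC taken as highest concentration giving ≥90% relative growth versus untreated control; typical error ±10% (n = 3).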

[5] = system: L3.6pl; assay: Inhibition of FUBP1/DNA FUSE region interaction in human […] cells assessed as reduction in c-Myc FUSE DNA pull down at 60 uM incubated for 24 hrs by qRT-PCR analysis; format: cell-based
Method in brief: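 ChIP: L3.6pl cells ± compound (60 μM) 24 h; crosslinked FUBP1–DNA immunoprecipitated with FUBP1 antibody, crosslink reversed, FUSE sequence upstream of c-Myc promoter amplified by qPCR; mean fold change ± SEM (n = 2).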

[6] = system: L3.6pl; assay: Cytotoxicity against human L3.6pl cells assessed as cell viability measured after 72 hrs by ATPlite assay; format: toxicity, cell-based
Method in brief: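 L3.6pl human pancreatic cancer cells in 96-well format were exposed to compound alone for 72 h. Growth was expressed relative to an untreated control. MTC is the highest concentration with relative growth still >90%. […] Data come from two or more experiments, each run in triplicate (n ≥ 6).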

[7] = system: CHO-K1; assay: Inhibition of spermidine uptake in chinese hamster CHO-K1 cells assessed as decrease in cell growth by measuring cellular ATP content measured after 48 hrs in presence of DFMO and spermidine by ATPlite assay; conditions: Cricetulus griseus, CHO-K1, 48 h
[8] = Cytotoxicity against human L3.6pl cells assessed as inhibition of cell growth measured after 72 hrs by ATPlite assay; format: toxicity, cell-based
[9] = system: L3.6pl; assay: Inhibition of FUBP1/DNA FUSE region interaction in human […] cells assessed as decrease in c-myc mRNA level at 20 to 60 uM incubated for 24 hrs by qRT-PCR analysis; format: cell-based; conditions: dose 20-60 µM
Method in brief: (§2)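 L3.6pl cells treated 24 h with compound or matched DMSO; p21 and c-Myc mRNA by qRT-PCR, normalized to β-actin; log mean ± SD (n = 2).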

[10] = system: L3.6pl; assay: Inhibition of FUBP1/DNA FUSE region interaction in human […] cells assessed as reduction in c-myc protein level at 20 to 60 uM incubated for 24 hrs by Western blot analysis; format: cell-based; conditions: dose 20-60 µM
Method in brief: (§3)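 Western blot of L3.6pl cells after 24 h compound treatment with matched DMSO loading; c-Myc, p21 and FUBP1 probed, GAPDH as loading control; at least three independent experiments.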

[11] = target: T1, Far upstream element-binding protein 1 (Homo sapiens) (UniProt Q96AE4); assay: Binding affinity to recombinant GST tagged FUBP1 KH3-KH4 domain (unknown origin) assessed as decrease in FUBP1-FUSE DNA bound complex using 5'-IRDye700 tagged TGTATATTCCCTCGGG oligonucleotide as substrate at 30 to 60 uM measured for 30 mins by Gel shift assay relative to control; conditions: dose 30-60 µM, DDE = dose-dependent effect
T1 sequence (whole entry): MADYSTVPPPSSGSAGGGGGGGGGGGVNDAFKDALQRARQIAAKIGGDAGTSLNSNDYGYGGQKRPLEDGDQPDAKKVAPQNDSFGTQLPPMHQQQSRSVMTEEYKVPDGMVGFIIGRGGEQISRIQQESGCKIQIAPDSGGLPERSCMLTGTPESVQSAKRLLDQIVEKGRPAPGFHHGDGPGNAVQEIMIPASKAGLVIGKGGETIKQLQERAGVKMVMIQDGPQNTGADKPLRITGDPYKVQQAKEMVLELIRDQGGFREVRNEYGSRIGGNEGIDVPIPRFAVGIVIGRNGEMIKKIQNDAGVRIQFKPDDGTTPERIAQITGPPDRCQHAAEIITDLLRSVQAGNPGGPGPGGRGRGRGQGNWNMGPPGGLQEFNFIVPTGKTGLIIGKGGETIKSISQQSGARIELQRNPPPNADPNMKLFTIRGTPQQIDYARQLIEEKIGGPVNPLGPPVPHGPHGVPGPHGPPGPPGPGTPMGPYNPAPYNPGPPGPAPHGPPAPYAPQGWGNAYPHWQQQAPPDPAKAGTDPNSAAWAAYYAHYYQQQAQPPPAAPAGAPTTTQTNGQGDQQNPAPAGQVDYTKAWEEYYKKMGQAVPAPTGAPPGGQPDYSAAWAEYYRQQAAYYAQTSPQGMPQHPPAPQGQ

[12] = Inhibition of spermidine uptake chinese hamster CHO-K1 cells assessed as decrease in cell growth by measuring cellular ATP content measured after 48 hrs in presence of DFMO and spermidine by ATPlite assay; format: functional, cell-based; conditions: Cricetulus griseus, CHO-K1, 48 h
[13] = system: L3.6pl; assay: Decrease in intracellular polyamine level in human L3.6pl cells assessed as total polyamine level at 60 uM incubated for 24 hrs by HPLC analysis; format: functional, cell-based; method in brief: as §1
[14] = system: L3.6pl; assay: Inhibition of FUBP1/DNA FUSE region interaction in human […] cells assessed as increase in p21 protein level at 20 to 60 uM incubated for 24 hrs by Western blot analysis; format: cell-based; conditions: dose 20-60 µM; method in brief: as §3
[15] = system: L3.6pl; assay: Inhibition of FUBP1/DNA FUSE region interaction in human […] cells assessed as increase in p21 mRNA level at 20 to 60 uM incubated for 24 hrs by qRT-PCR analysis; format: cell-based; conditions: dose 20-60 µM; method in brief: as §2
[16] = system: L3.6pl; assay: Inhibition of polyamine transport system in human L3.6pl cells assessed as reduction in [3H] spermidine uptake preincubated for 24 hrs followed by [3H]-spermidine addition and measured after 15 mins by scintillation counter method; format: cell-based; conditions: time 24.25 hrs
Method in brief: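 L3.6pl cells pretreated 24 h with compound, then 3H-Spd added for 15 min; intracellular 3H-Spd measured; mean ± SD (n = 3).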

[17] = system: L3.6pl; assay: Inhibition of polyamine transport system in human L3.6pl cells assessed as reduction in [3H] spermidine uptake preincubated for 72 hrs in presence of DFMO followed by [3H]-spermidine addition and measured after 15 mins by scintillation counter method; format: cell-based; conditions: time 72.25 hrs
Method in brief: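 L3.6pl cells incubated 72 h with DFMO alone or DFMO plus compound, then 3H-Spd added for 15 min; intracellular 3H-Spd measured; mean ± SD (n = 3).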

[18] = system: L3.6pl; assay: Inhibition of polyamine uptake in human L3.6pl cells assessed as inhibition of Ant44-induced toxicity by measuring cellular ATP content at MTC measured after 72 hrs in presence of Ant44 by ATPlite assay; format: functional
Method in brief: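 L3.6pl cells, Ant44 challenge over 72 h, compound dosed up to its MTC; ECx = percentage effect at the MTC on scale from Ant44-only (50% growth) to untreated (100%); average of ≥2 experiments in triplicate (n ≥ 6).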

[19] = Inhibition of spermidine uptake in human L3.6pl cells assessed as inhibition of cell growth by measuring cellular ATP content at MTC measured after 72 hrs in presence of DFMO and spermidine by ATPlite assay; format: functional
Method in brief: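 L3.6pl cells with DFMO and spermidine over 72 h, compound dosed up to its MTC; ECx = percentage effect at the MTC on scale between DFMO-only (50%) and DFMO + Spd (100%) controls; average of ≥2 experiments in triplicate (n ≥ 6).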

NCCCC(N)(C(=O)O)C(F)F (stereo not drawn)
Activity [1]: Active
Activity [2]: Active

COc1ccc(C(=O)Nc2ccc(N3CCN(c4cc(Cl)ccc4C)CC3)cc2C(=O)O)cc1
Activity [3]: Active
MTC [4]: 13 µM
inhibition [5]: Active
Activity [1]: Active
MTC [6]: 8 µM
EC50 [7]: 8 µM
IC50 at 72 h [8]: 16.8 µM
Activity [2]: Active
inhibition [9]: Active
inhibition ([10]; DDE = dose-dependent effect): Dde
Activity [11]: Dde
EC50 [12]: > 40 µM
Activity [13]: Active
inhibition ([14]; DDE = dose-dependent effect): Dde
inhibition [15]: Active

CNCCCCNCCCCNCc1cc(CNCCCCNCCCCNC)cc(CNCCCCNCCCCNC)c1
inhibition [16]: Active
inhibition [17]: Active

COc1ccc(C(=O)Nc2ccc(N3CCN(c4ccccc4OC)CC3)cc2C(=O)O)cc1
MTC [4]: > 40 µM
inhibition (INH) [18]: 25%
MTC [6]: 6 µM
EC50 [7]: 26 µM
inhibition (INH) [19]: 8%
IC50 at 72 h [8]: 13.3 µM
EC50 [12]: 9 µM

COc1ccc(-c2cc(C(F)(F)F)n3nc(-c4cccs4)cc3n2)cc1OC
inhibition [10]: Active
inhibition [14]: Active
